Measured values gathered from unrelated publications.
Protocols differ between the studies behind these lines. pIC50: −log10 of the molar value.
Cell line: UACC-257
Effect on: cell growth or viability

Compound | test | conditions | quantity | value
COc1cc(-c2ccc(-c3ccc(C(=N)N)nc3)s2)cc(OC)c1OC | SRB |  | GI50 | 2150 nM
COc1ccc(C(=O)/C=C/c2cccc(Cl)c2Cl)cc1S(N)(=O)=O | SRB | 10 µM | inhibition | 65%
O=C1NCCc2[nH]c(-c3ccncc3)cc21 |  |  | pIC50 | < 5.00
NC(=O)c1cc(Cl)ccc1NC(=O)COc1ccccc1 |  |  | GI50 | > 100000 nM
O=C1NC(=NCc2cccs2)S/C1=C\c1ccc2ncccc2c1 |  |  | pIC50 | < 5.00
COc1ccc(C2=Nn3c(NN=C4C(=O)Nc5ccc(Cl)cc54)nnc3SC2)cc1 | SRB | 10 µM | inhibition | 27%
COc1ccc(-c2ccc(-c3ccc(C(=N)N)nc3)s2)cc1Cl | SRB |  | GI50 | 1880 nM
COc1ccc(C(=O)/C=C/c2cc3c(cc2Br)OCO3)cc1S(N)(=O)=O | SRB | 10 µM | inhibition | 36%
O=C1Nc2ccccc2C1=NNc1nnc2n1N=C(c1ccccc1)CS2 | SRB | 10 µM | inhibition | 11%
